Where a name gives a salt, the structure may show the parent alone.
Experiments:
[1] = molecular target: Human immunodeficiency virus type 1 reverse transcriptase (Human immunodeficiency virus 1, UniProt Q72547); test: In vitro inhibitory concentration against HIV-1 reverse transcriptase using rC-dG template primer
MT4 = test: Cell culture inhibitory concentration against spread of HIV-I infection in MT-4 cells was determined; format: functional; conditions: Homo sapiens, read-out: CIC95
Method in brief: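 Spread of HIV-1 infection in MT-4 cell culture; the read-out is HIV-1 p24 core antigen by ELISA. The value is the lowest concentration giving ≥95% inhibition of infection spread (CIC95).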

| Structure (SMILES) | IC50 [1] | IC95 (MT4) |
| --- | --- | --- |
| CCc1cc(CCc2nc3ccccc3o2)c(O)nc1C | 20 nM | – |
| CCc1cc(CCc2cc(CC)c(C)nc2OC)c(O)nc1C | 65 nM | – |
| CCc1cc(CNc2cc(CC)c(C)nc2O)c(O)nc1C | 91 nM | – |
| CCc1ccc(OC)c(CNc2cc(CC)c(C)nc2O)c1 | 32 nM | – |
| CCc1cc(NCc2ccccc2[N+](=O)[O-])c(=O)[nH]c1C | 530 nM | – |
| CCc1cc(NCc2ccccc2OC)c(O)nc1C | 265 nM | 400 nM |
| CC(C)=CCN1Cc2cccc3[nH]c(=S)n(c23)C[C@@H]1C | 70 nM | 200 nM |
| CCc1cc(NCc2ccccc2O)c(=O)[nH]c1C | 4600 nM | – |
| CCc1cc(NCc2ccncc2OC)c(=O)[nH]c1C | 110000 nM | – |
| CCc1cc(NCc2cc3ccccc3nc2OC)c(O)nc1C | 34 nM | – |
| Cc1ccnc2c1NC(=O)c1cccnc1N2C1CC1 [NEVIRAPINE] | – | 100 nM |
| CCc1cc(NCc2nc3c(cc2OC)CCCC3)c(O)nc1C | 47 nM | – |
| CCc1ccccc1CNc1cc(CC)c(C)[nH]c1=O | 6900 nM | – |
| CCc1cc(NCc2ccccc2F)c(O)nc1C | 1400 nM | – |
| CCc1cc(NCc2nc3c(Cl)ccc(Cl)c3o2)c(O)nc1C [L-697661] | – | 50 nM |
| CCOc1ccccc1CNc1cc(CC)c(C)nc1O | 350 nM | – |
| CCc1cc(NCc2cccnc2OC)c(O)nc1C | 680 nM | 800 nM |
| CCc1cc(NCc2ccc(C)cc2OC)c(O)nc1C | 32 nM | – |
| CCc1cc(NCc2ccccc2C(F)(F)F)c(=O)[nH]c1C | 12500 nM | – |
| CCc1cc(NCc2ccccc2N)c(O)nc1C | 28000 nM | – |
| CCc1cc(NCc2ccccc2C)c(O)nc1C | 2200 nM | – |
| CCc1cc(NCc2cccc(C)c2OC)c(O)nc1C | 3800 nM | – |
| CCc1cc(NCc2cnccc2OC)c(=O)[nH]c1C | 10000 nM | – |

| Structure (SMILES) | IC50 [1] | IC95 (MT4) |
| --- | --- | --- |
| CCc1cc(NCc2nc(C)c(C)cc2OC)c(O)nc1C | 70 nM | 100 nM |
| CCc1cc(NCc2cccc(OC)c2)c(=O)[nH]c1C | 1250 nM | – |
| CCc1cc(NCc2cc(C)c(C)nc2OC)c(O)nc1C | 9 nM | 50 nM |
| CCc1cc(NCc2ccccc2C#N)c(=O)[nH]c1C | 790 nM | – |
| CCc1cc(NCc2cc3c(cc2OC)CCC3)c(=O)[nH]c1C | 40 nM | – |
| CCc1ccc(CNc2cc(CC)c(C)nc2O)c(OC)c1 | 510 nM | – |
| CCNc1cccnc1N1CCN(C(=O)c2cc3cc(OC)ccc3[nH]2)CC1 [ATEVIRDINE MESYLATE] | – | 1500 nM |
| CCc1cc(NCc2nc(CC)c(C)cc2OC)c(O)nc1C | 70 nM | – |
| CCc1cc(CNc2cc(CC)c(C)[nH]c2=O)c(OC)cc1C | 33 nM | – |
| CCc1cc(NCc2ccc(OC)cc2)c(O)nc1C | 7500 nM | – |
| CCc1cc(NCc2nc3c(cc2OC)CCC3)c(O)nc1C | 40 nM | – |
| CCc1cc(NCc2ccccc2COC)c(O)nc1C | 35500 nM | – |
| CCc1cc(NCc2cc(C)ccc2OC)c(O)nc1C | 23 nM | – |
| CCc1cc(NCc2ccccc2Cl)c(O)nc1C | 1450 nM | – |
| CCc1cc(NCc2cc(CC)c(C)nc2OC)c(O)nc1C | 19 nM | 13 nM |
| CCc1cc(NCc2cc3c(nc2OC)CCCC3)c(O)nc1C | 35 nM | – |
| CCc1cc(CCc2cc(CC)c(C)nc2O)c(O)nc1C | 400 nM | – |
| CCc1cc(NCc2c(C)cccc2OC)c(=O)[nH]c1C | 1300 nM | – |
| CCc1cc(NCc2ccccc2SC)c(=O)[nH]c1C | 1500 nM | – |
| CCOCn1c(Sc2ccccc2)c(CC)c(=O)[nH]c1=O | 32 nM | 100 nM |
| CCc1cc(NCc2cc(C)c(C)cc2OC)c(O)nc1C | 8 nM | 13 nM |
| CCc1cc(NCc2ncccc2OC)c(=O)[nH]c1C | 1550 nM | – |

Reference: ChEMBL document CHEMBL1127029, “Synthesis and evaluation of 2-pyridinone derivatives as specific HIV-1 reverse transcriptase inhibitors. 3. Pyridyl and phenyl analogs of 3-aminopyridin-2(1H)-one” (J Med Chem, 1993)
